We go through 3 compounds from ChEMBL document CHEMBL4406859, “Antitumor and antiviral activities of 4-substituted 1,2,3-triazolyl-2,3-dibenzyl-L-ascorbic acid derivatives” (Eur J Med Chem, 2019).

Data set [1] can be described thus: Cytotoxicity against human HELF cells assessed as minimum cytotoxic concentration by observing alteration in cell morphology incubated for 3 days by microscopic analysis. Format: cell-based. The settings on record: HELF cells. The method, boiled down: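 Read-out is the minimum cytotoxic concentration (MCC): the lowest compound concentration giving a microscopically detectable change in cell morphology. Measured on confluent human embryonic lung (HEL) fibroblast cultures exposed to a range of compound concentrations.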

The test system of data set [2] is Influenza A virus. Description: Antiviral activity against Influenza A virus (A/Ned/378/05(H1N1)) infected in dog MDCK cells assessed as reduction in virus-induced cytopathogenicity incubated for 7 days by microscopic analysis. Format: functional, organism-based.
Data set [3] relates to Influenza A virus H3N2. Description: Antiviral activity against Influenza A virus (A/HK/7/87(H3N2)) infected in dog MDCK cells assessed as reduction in virus-induced cytopathogenicity incubated for 7 days by microscopic analysis. It counts as functional, organism-based. The settings on record: A/Hong Kong/7/1987(H3N2), 168 h. On the technique in general: Cytopathic effects are the visible damage that an infection or toxin causes in cultured cells.

Data set [4] relates to Influenza B virus. Description: Antiviral activity against Influenza B virus (B/Ned/537/05) infected in dog MDCK cells assessed as reduction in virus-induced cytopathogenicity incubated for 7 days by microscopic analysis. Format: functional, organism-based. As to conditions: 168 h.
The test system of data set [5] is Influenza A virus. Description: Antiviral activity against Influenza A virus (A/Ned/378/05(H1N1)) infected in dog MDCK cells assessed as reduction in virus-induced cytopathogenicity incubated for 7 days by MTS assay. Format: functional, organism-based. The settings on record: Influenza A virus, A/Ned/378/05(H1N1), MDCK, 168 h.
In data set [6] the test system is Influenza A virus H3N2. Description: Antiviral activity against Influenza A virus (A/HK/7/87(H3N2)) infected in dog MDCK cells assessed as reduction in virus-induced cytopathogenicity incubated for 7 days by MTS assay. The settings on record: A/Hong Kong/7/1987(H3N2), 168 h. It counts as functional, organism-based.
Data set [7] concerns Influenza B virus. Description: Antiviral activity against Influenza B virus (B/Ned/537/05) infected in dog MDCK cells assessed as reduction in virus-induced cytopathogenicity incubated for 7 days by MTS assay. Format: functional, organism-based. The settings on record: 168 h.
The nature of data set [8]: Cytotoxicity against dog MDCK cells assessed as minimum cytotoxic concentration by observing alteration in cell morphology incubated for 3 days by microscopic analysis. Format: cell-based, Canis lupus familiaris.
The nature of data set [9]: (§1) Cytotoxicity against dog MDCK cells assessed as reduction in cell viability incubated for 3 days by coulter counter method. It counts as cell-based, Canis lupus familiaris. The settings on record: MDCK cells.
The subject of data set [10] is MDCK. The data set is described as §1. As to conditions: mdck, 72 h. It counts as cell-based, Canis lupus familiaris.

By EC50 is commonly meant the concentration that produces a half-maximal response. By CC50 is commonly meant the concentration at which the toxic effect on the cells reaches its halfway point. Take `NC(=O)c1ncn([C@@H]2O[C@H](CO)[C@@H](O)[C@H]2O)n1` [RIBAVIRIN]: the MCC at 72 h in data set [1] is more than 250 µM; in data set [8], more than 100 µM. In addition, the EC50 was found to be 8.9 µM in data set [2]; 2.3 µM in data set [3]; 5.6 µM in data set [4]; 18.2 µM in data set [5]; 1.4 µM in data set [6]; 4.6 µM in data set [7]. In addition, the CC50 at 72 h in [9] is more than 100 µM.

`CC(=O)N[C@H]1[C@H]([C@H](O)[C@H](O)CO)OC(C(=O)O)=C[C@@H]1N=C(N)N` [ZANAMIVIR]: the EC50 in data set [3] was 0.4 µM; in [4], 0.4 µM; in data set [6] it was 0.01 µM; in data set [7] it was 0.4 µM. The MCC at 72 h in [8] is more than 100 µM. In addition, the 50% cytotoxic concentration (CC50) in data set [10] is not below 100 µM.

For the compound `CC(N)C12CC3CC(CC(C3)C1)C2` (stereo not drawn) [RIMANTADINE], the EC50 was more than 200 µM in data set [2] (Influenza A virus, A/Ned/378/05(H1N1), MDCK, 168 h); 0.01 µM in [3]; more than 200 µM in [4]; more than 200 µM in [5]; 0.01 µM in data set [6]; more than 200 µM in data set [7]. The MCC at 72 h in data set [8] was more than 200 µM. The CC50 in data set [10] was more than 200 µM.
